# Results as given in ChEMBL document CHEMBL1121965, “Nonsteroidal estrogens: synthesis and estrogen receptor binding affinity of derivatives of (3R*,4S*)-3,4-bis(4-hydroxyphenyl)hexane (hexestrol) and (2R*,3S*)-2,3-bis(4-hydroxyphenyl)pentane (norhexestrol) functionalized on the side chain” (J Med Chem, 1982).
# Biological target: Estrogen receptor (Ovis aries) (UniProt P49885+Q9TU15)
# Test: The ratio of association constant for estrogen receptor using [3H]estradiol as a tracer, relative to estradiol
# Format: protein assay
# How it was run: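 Competitive binding: lamb uterine cytosol supplied estrogen receptor, [3H]estradiol served as tracer, and free tracer was removed from bound by charcoal-dextran adsorption. Relative association constants were expressed against estradiol set at 100.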
row,RAC,SMILES
1,137,CC[C@H](c1ccc(O)cc1)[C@@H](C)c1ccc(O)cc1
2,150,CC[C@H](c1ccc(O)cc1)[C@@H](CBr)c1ccc(O)cc1
3,58,CC[C@H](c1ccc(O)cc1)[C@@H](C(C)=O)c1ccc(O)cc1
4,0.15,CCCCCNC(=O)C[C@@H](c1ccc(O)cc1)[C@H](CC)c1ccc(O)cc1
5,0.2,CC[C@H](c1ccc(O)cc1)[C@@H](C(N)=O)c1ccc(O)cc1
6,2.8,CC[C@H](c1ccc(O)cc1)[C@@H](CC(=O)C[N+]#N)c1ccc(O)cc1
7,15,CCC(c1ccc(O)cc1)C(CCO)c1ccc(O)cc1 (centres undefined)
8,19,CC[C@H](c1ccc(O)cc1)[C@@H](CC(=O)OC)c1ccc(O)cc1
9,21,CC[C@H](c1ccc(O)cc1)[C@@H](CC(C)=O)c1ccc(O)cc1
10,0.29,CCCCCNC(=O)[C@@H](c1ccc(O)cc1)[C@H](CC)c1ccc(O)cc1
11,81,CCCCC(=O)[C@@H](c1ccc(O)cc1)[C@H](CC)c1ccc(O)cc1
12,129,CC[C@H](c1ccc(O)cc1)[C@@H](CF)c1ccc(O)cc1
13,300,CC[C@H](c1ccc(O)cc1)[C@@H](CC)c1ccc(O)cc1
14,129,CCC(c1ccc(O)cc1)C(CCF)c1ccc(O)cc1 (centres undefined)
15,10.9,CC[C@H](c1ccc(O)cc1)[C@@H](C(=O)C[N+]#N)c1ccc(O)cc1
16,70,CCC(c1ccc(O)cc1)C(C(=O)OC)c1ccc(O)cc1 (centres undefined)
17,71,CCC(c1ccc(O)cc1)C(CCBr)c1ccc(O)cc1 (centres undefined)
18,127,CC[C@H](c1ccc(O)cc1)[C@@H](CI)c1ccc(O)cc1
19,0.09,CC[C@H](c1ccc(O)cc1)[C@@H](CC(N)=O)c1ccc(O)cc1
20,60,CCC(c1ccc(O)cc1)C(CCI)c1ccc(O)cc1 (centres undefined)
21,9.4,CCCCC(=O)C[C@@H](c1ccc(O)cc1)[C@H](CC)c1ccc(O)cc1
22,61,CCCCCOC(=O)C(c1ccc(O)cc1)C(CC)c1ccc(O)cc1 (centres undefined)
23,8.9,CC[C@H](c1ccc(O)cc1)[C@@H](CO)c1ccc(O)cc1
24,3.8,CCCCCOC(=O)CC(c1ccc(O)cc1)C(CC)c1ccc(O)cc1 (centres undefined)
